Laboratory results taken from ChEMBL document CHEMBL1250501, “Anti-tubercular agents. Part 5: synthesis and biological evaluation of benzothiadiazine 1,1-dioxide based congeners” (Eur J Med Chem, 2010).
≈ marks a conversion by molar mass, not a printed value. Calls of active or inactive are those of the source. The rule behind the calls is not given here.

Legend:
[1] = tested on: Pseudomonas aeruginosa; assay: Antibacterial activity against Pseudomonas aeruginosa at 25 ug/ml after 18 hrs by cup plate method; format: functional; conditions: read-out: DIZ
Summary of the method: (§1)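 Agar well diffusion on Mueller-Hinton agar. Inoculum was adjusted to a 0.5 McFarland standard (about […] × 10⁸ CFU/mL) and swabbed over the plate three times, rotating about 60° each time, then the rim was swabbed. Compounds in DMSO went into duplicate 6 mm wells. Plates were incubated at 37 °C for 18 h and inhibition zone diameter read to the nearest mm. DMSO negative control; streptomycin and ciprofloxacin positive controls.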

[2] = tested on: Klebsiella pneumoniae; assay: Antibacterial activity against Klebsiella pneumoniae at 75 ug/ml after 18 hrs by cup plate method; format: functional; conditions: read-out: DIZ; summary of the method: as §1
[3] = tested on: Staphylococcus epidermidis; assay: Antibacterial activity against Staphylococcus epidermidis at 75 ug/ml after 18 hrs by cup plate method; format: functional; conditions: read-out: DIZ; summary of the method: as §1
[4] = tested on: Aspergillus niger; assay: Antifungal activity against Aspergillus niger at 100 ug/ml after 48 hrs by cup plate method; format: functional
Summary of the method: (§2)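 Agar well (cup plate) diffusion on potato dextrose agar 39 g/L, with compounds dissolved in DMSO. Plates were incubated at 28 ± 2 °C for 48 h and inhibition zones measured to the nearest mm. Three replicates per treatment. Amphotericin B positive control; solvent control included.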

[5] = tested on: Candida albicans; assay: Antifungal activity against Candida albicans MTCC 227 at 25 ug/ml after 48 hrs by cup plate method; format: functional
Summary of the method: (§3)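 Agar well (cup plate) diffusion on potato dextrose agar 39 g/L. Compounds dissolved in DMSO and loaded into 6 mm wells. Incubated at 28 ± 2 °C for 48 h. Inhibition zone diameter measured to the nearest millimetre, three replicates per treatment. DMSO solvent as negative control, amphotericin B as positive control.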

[6] = tested on: Staphylococcus epidermidis; assay: Antibacterial activity against Staphylococcus epidermidis at 10 ug/ml after 18 hrs by cup plate method; format: functional; conditions: read-out: DIZ; summary of the method: as §1
[7] = tested on: Staphylococcus epidermidis; assay: Antibacterial activity against Staphylococcus epidermidis at 100 ug/ml after 18 hrs by cup plate method; format: functional; conditions: read-out: DIZ; summary of the method: as §1
[8] = tested on: Pseudomonas aeruginosa; assay: Antibacterial activity against Pseudomonas aeruginosa at 10 ug/ml after 18 hrs by cup plate method; format: functional; summary of the method: as §1
[9] = tested on: Aspergillus niger; assay: Antifungal activity against Aspergillus niger at 50 ug/ml after 48 hrs by cup plate method; format: functional, organism-based; summary of the method: as §2
[10] = tested on: Candida albicans; assay: Antifungal activity against Candida albicans MTCC 227 at 100 ug/ml after 48 hrs by cup plate method; format: functional; conditions: MTCC 227, 48 h, read-out: IZ; summary of the method: as §2
[11] = tested on: Staphylococcus aureus; assay: Antibacterial activity against Staphylococcus aureus at 25 ug/ml after 18 hrs by cup plate method; format: functional; conditions: read-out: DIZ; summary of the method: as §1
[12] = tested on: Pseudomonas aeruginosa; assay: Antibacterial activity against Pseudomonas aeruginosa at 50 ug/ml after 18 hrs by cup plate method; format: functional; conditions: read-out: DIZ; summary of the method: as §1
[13] = tested on: Klebsiella pneumoniae; assay: Antibacterial activity against Klebsiella pneumoniae at 25 ug/ml after 18 hrs by cup plate method; format: functional; conditions: read-out: DIZ; summary of the method: as §1
[14] = tested on: Escherichia coli; assay: Antibacterial activity against Escherichia coli at 100 ug/ml after 18 hrs by cup plate method; format: functional; conditions: read-out: DIZ; summary of the method: as §1
[15] = tested on: Bacillus subtilis; assay: Antibacterial activity against Bacillus subtilis at 100 ug/ml after 18 hrs by cup plate method; format: functional; conditions: read-out: DIZ; summary of the method: as §1
[16] = tested on: Aspergillus sp.; assay: Antifungal activity against Aspergillus sp. at 100 ug/ml after 48 hrs by cup plate method; format: functional; summary of the method: as §2
[17] = tested on: Bacillus subtilis; assay: Antibacterial activity against Bacillus subtilis at 10 ug/ml after 18 hrs by cup plate method; format: functional; summary of the method: as §1
[18] = tested on: Aspergillus sp.; assay: Antifungal activity against Aspergillus sp. at 50 ug/ml after 48 hrs by cup plate method; format: functional; summary of the method: as §2
[19] = tested on: Bacillus subtilis; assay: Antibacterial activity against Bacillus subtilis at 25 ug/ml after 18 hrs by cup plate method; format: functional; conditions: read-out: DIZ; summary of the method: as §1
[20] = tested on: Klebsiella pneumoniae; assay: Antibacterial activity against Klebsiella pneumoniae at 50 ug/ml after 18 hrs by cup plate method; format: functional; conditions: read-out: DIZ; summary of the method: as §1
[21] = tested on: Escherichia coli; assay: Antibacterial activity against Escherichia coli at 25 ug/ml after 18 hrs by cup plate method; format: functional; conditions: read-out: DIZ; summary of the method: as §1
[22] = tested on: Aspergillus sp.; assay: Antifungal activity against Aspergillus sp. at 25 ug/ml after 48 hrs by cup plate method; format: functional; summary of the method: as §2
[23] = tested on: Candida albicans; assay: Antifungal activity against Candida albicans MTCC 227 at 75 ug/ml after 48 hrs by cup plate method; format: functional; summary of the method: as §3
[24] = tested on: Staphylococcus aureus; assay: Antibacterial activity against Staphylococcus aureus at 10 ug/ml after 18 hrs by cup plate method; format: functional; conditions: read-out: DIZ; summary of the method: as §1
[25] = tested on: Aspergillus niger; assay: Antifungal activity against Aspergillus niger at 75 ug/ml after 48 hrs by cup plate method; format: functional; summary of the method: as §2
[26] = tested on: Candida albicans; assay: Antifungal activity against Candida albicans MTCC 227 at 50 ug/ml after 48 hrs by cup plate method; format: functional; summary of the method: as §3
[27] = tested on: Staphylococcus aureus; assay: Antibacterial activity against Staphylococcus aureus at 100 ug/ml after 18 hrs by cup plate method; format: functional; conditions: read-out: DIZ; summary of the method: as §1
[28] = tested on: Escherichia coli; assay: Antibacterial activity against Escherichia coli at 75 ug/ml after 18 hrs by cup plate method; format: functional; conditions: read-out: DIZ; summary of the method: as §1
[29] = tested on: Klebsiella pneumoniae; assay: Antibacterial activity against Klebsiella pneumoniae at 10 ug/ml after 18 hrs by cup plate method; format: functional; conditions: read-out: DIZ; summary of the method: as §1
[30] = tested on: Staphylococcus aureus; assay: Antibacterial activity against Staphylococcus aureus at 50 ug/ml after 18 hrs by cup plate method; format: functional; conditions: read-out: DIZ; summary of the method: as §1
[31] = tested on: Pseudomonas aeruginosa; assay: Antibacterial activity against Pseudomonas aeruginosa at 75 ug/ml after 18 hrs by cup plate method; format: functional; conditions: read-out: DIZ; summary of the method: as §1
[32] = tested on: Escherichia coli; assay: Antibacterial activity against Escherichia coli at 10 ug/ml after 18 hrs by cup plate method; format: functional; conditions: read-out: DIZ; summary of the method: as §1
[33] = tested on: Staphylococcus epidermidis; assay: Antibacterial activity against Staphylococcus epidermidis at 50 ug/ml after 18 hrs by cup plate method; format: functional; conditions: read-out: DIZ; summary of the method: as §1
[34] = tested on: Klebsiella pneumoniae; assay: Antibacterial activity against Klebsiella pneumoniae at 100 ug/ml after 18 hrs by cup plate method; format: functional; conditions: read-out: DIZ; summary of the method: as §1
[35] = tested on: Bacillus subtilis; assay: Antibacterial activity against Bacillus subtilis at 75 ug/ml after 18 hrs by cup plate method; format: functional; conditions: read-out: DIZ; summary of the method: as §1
[36] = tested on: Aspergillus sp.; assay: Antifungal activity against Aspergillus sp. at 75 ug/ml after 48 hrs by cup plate method; format: functional; summary of the method: as §2
[37] = tested on: Mycobacterium tuberculosis; assay: Antimycobacterial activity against Mycobacterium tuberculosis H37Rv after 3 to 4 weeks by broth microdilution assay; format: functional
Summary of the method: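 MIC by broth microdilution on compounds active in a single-concentration primary screen. Plates incubated 3–4 weeks at 37 °C in a CO₂ incubator. Wells read visually for absence of growth turbidity.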

[38] = tested on: Pseudomonas aeruginosa; assay: Antibacterial activity against Pseudomonas aeruginosa at 100 ug/ml after 18 hrs by cup plate method; format: functional; conditions: read-out: DIZ; summary of the method: as §1
[39] = tested on: Staphylococcus aureus; assay: Antibacterial activity against Staphylococcus aureus at 75 ug/ml after 18 hrs by cup plate method; format: functional; conditions: read-out: DIZ; summary of the method: as §1
[40] = tested on: Aspergillus niger; assay: Antifungal activity against Aspergillus niger at 25 ug/ml after 48 hrs by cup plate method; format: functional, organism-based; summary of the method: as §2
[41] = tested on: Bacillus subtilis; assay: Antibacterial activity against Bacillus subtilis at 50 ug/ml after 18 hrs by cup plate method; format: functional; conditions: read-out: DIZ; summary of the method: as §1
[42] = tested on: Escherichia coli; assay: Antibacterial activity against Escherichia coli at 50 ug/ml after 18 hrs by cup plate method; format: functional; conditions: read-out: DIZ; summary of the method: as §1
[43] = tested on: Staphylococcus epidermidis; assay: Antibacterial activity against Staphylococcus epidermidis at 25 ug/ml after 18 hrs by cup plate method; format: functional; conditions: read-out: DIZ; summary of the method: as §1

`CCN1C(N2CCN(Cc3ccc([N+](=O)[O-])o3)CC2)=NS(=O)(=O)c2ccccc21` gave a zone of inhibition at 25 µg/mL [1] of 16 mm, a zone of inhibition at 75 µg/mL [2] of 20 mm and a zone of inhibition at 75 µg/mL [3] of 15 mm. For the same compound, the “inhibition zone (IZ)” value [4] was “inactive”, the “inhibition zone (IZ)” value [5] was “inactive” and the zone of inhibition at 10 µg/mL [6] was 9 mm. For the same compound, the zone of inhibition at 100 µg/mL [7] was 24 mm, the “diameter of the inhibition zone (DIZ)” value [8] was “inactive” and the “inhibition zone (IZ)” value [9] was “inactive”. For the same compound, the zone of inhibition at 100 µg/mL [10] was 10 mm, the zone of inhibition at 25 µg/mL [11] was 16 mm and the zone of inhibition at 50 µg/mL [12] was 10 mm. It also gave a zone of inhibition at 25 µg/mL [13] of 15 mm, a zone of inhibition at 100 µg/mL [14] of 30 mm and a zone of inhibition at 100 µg/mL [15] of 23 mm. The “inhibition zone (IZ)” value [16] was “inactive”, the “diameter of the inhibition zone (DIZ)” value [17] was “inactive” and the “inhibition zone (IZ)” value [18] was “inactive”. It also gave a zone of inhibition at 25 µg/mL [19] of 11 mm, a zone of inhibition at 50 µg/mL [20] of 11 mm and a zone of inhibition at 25 µg/mL [21] of 20 mm. For the same compound, the “inhibition zone (IZ)” value [22] was “inactive”, the “inhibition zone (IZ)” value [23] was “inactive” and the zone of inhibition at 10 µg/mL [24] was 13 mm. For the same compound, the “inhibition zone (IZ)” value [25] was “inactive”, the “inhibition zone (IZ)” value [26] was “inactive” and the zone of inhibition at 100 µg/mL [27] was 10 mm. For the same compound, the zone of inhibition at 75 µg/mL [28] was 29 mm, the zone of inhibition at 10 µg/mL [29] was 10 mm and the zone of inhibition at 50 µg/mL [30] was 16 mm. It also gave a zone of inhibition at 75 µg/mL [31] of 22 mm, a zone of inhibition at 10 µg/mL [32] of 12 mm and a zone of inhibition at 50 µg/mL [33] of 12 mm. The zone of inhibition at 100 µg/mL [34] was 19 mm, the zone of inhibition at 75 µg/mL [35] was 19 mm and the “inhibition zone (IZ)” value [36] was “inactive”. It also gave an MIC [37] of 2.81 µg/mL (≈ 6.7 µM), a zone of inhibition at 100 µg/mL [38] of 16 mm and a zone of inhibition at 75 µg/mL [39] of 21 mm. For the same compound, the “inhibition zone (IZ)” value [40] was “inactive”, the zone of inhibition at 50 µg/mL [41] was 17 mm and the zone of inhibition at 50 µg/mL [42] was 16 mm. The zone of inhibition at 25 µg/mL [43] was 12 mm.
